Active and inactive are the calls of the source. The rule behind the calls is not given here.
What was measured:
Plasmodium falciparum [1] = assay: Resistance index, ratio of IC50 for chloroquine-resistant Plasmodium falciparum K1 to IC50 for chloroquine-sensitive Plasmodium falciparum 3D7; type: functional
In short: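 Resistance index computed as IC50 (K1) / IC50 (3D7). Both IC50s come from the 72 h SYBR Green I fluorescence assay on P. falciparum-infected erythrocytes, run with two-fold serial dilutions in duplicate wells.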

Plasmodium falciparum [2] = assay: Antiplasmodial activity against chloroquine-resistant Plasmodium falciparum K1 by Malaria SYBR Green I-nucleic acid staining based fluorescence assay; type: functional, organism-based
In short: (§1)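 SYBR Green I fluorescence assay (MSF). DMSO stock at 5 mg/mL, two-fold serial dilutions in RPMI-1640-FBS, tested in duplicate wells. Parasitized erythrocytes (0.8% parasitaemia, 1.0% cell suspension) incubated 72 h at 37 °C under 5% CO2. Lysis buffer with SYBR Green I added, 1 h at 37 °C. Fluorescence read at 485/530 nm.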

Heme = assay: Binding affinity to heme assessed as inhibition of 1-oleoyl-rac-glycerol-induced beta-hematin polymerization by UV spectrophotometry
Plasmodium falciparum [3] = assay: Antiplasmodial activity against chloroquine-sensitive Plasmodium falciparum 3D7 by Malaria SYBR Green I-nucleic acid staining based fluorescence assay; type: functional, organism-based; in short: as §1
[4] = Binding affinity to hematin in 40% aqueous DMSO and 20 mM HEPES buffer at pH 7.5 at 25 degC
[5] = Selectivity index, ratio of CC50 for african green monkey Vero cells to IC50 for chloroquine-sensitive Plasmodium falciparum; type: functional
Plasmodium yoelii [6] = assay: Antimalarial activity against chloroquine-resistant Plasmodium yoelii N-67infected in Swiss Albino mouse assessed as mouse cured on day 28 at 100 mg/kg, po once daily for 7 days measured on day 4 post infection; type: functional, organism-based; parameters: dose 100 mg/kg
In short: (§2)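 P. yoelii N-67 (innately CQ-resistant) infection in Swiss albino mice (22 ± 2 g), 1 × 10^6 parasitized RBC on day 0. Groups of five dosed orally once daily from day 0, 100 mg/kg/day as aqueous suspension with a few drops of Tween 80. Parasitaemia read from thin blood smears every four days. % suppression uses the group mean vs untreated controls. Survival and cure (no parasitaemia) tracked to day 28.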

Plasmodium yoelii [7] = assay: Antimalarial activity against chloroquine-resistant Plasmodium yoelii N-67infected in Swiss Albino mouse assessed as suppression of parasitemia at 100 mg/kg, po once daily for 7 days measured on day 4 post infection; type: functional; in short: as §2
Plasmodium yoelii [8] = assay: Antimalarial activity against chloroquine-resistant Plasmodium yoelii N-67infected in Swiss Albino mouse assessed as mouse survival on day 28 at 100 mg/kg, po once daily for 7 days measured on day 4 post infection; type: functional, organism-based; parameters: dose 100 mg/kg; in short: as §2
Plasmodium yoelii [9] = assay: Antimalarial activity against chloroquine-resistant Plasmodium yoelii N-67infected in Swiss Albino mouse assessed as suppression of parasitemia at 100 mg/kg, po once daily for 4 days measured on day 4 post infection; type: functional; conditions: N-67, 96 h; in short: as §2
Plasmodium yoelii [10] = assay: Antimalarial activity against chloroquine-resistant Plasmodium yoelii N-67infected in Swiss Albino mouse assessed as mouse survival on day 28 at 100 mg/kg, po once daily for 4 days measured on day 4 post infection; type: functional, organism-based; parameters: dose 100 mg/kg; in short: as §2
Plasmodium yoelii [11] = assay: Antimalarial activity against chloroquine-resistant Plasmodium yoelii N-67infected in Swiss Albino mouse assessed as mouse cured on day 28 at 100 mg/kg, po once daily for 4 days measured on day 4 post infection; type: functional, organism-based; parameters: dose 100 mg/kg; in short: as §2
Plasmodium yoelii [12] = assay: Antimalarial activity against chloroquine-resistant Plasmodium yoelii N-67infected in Swiss Albino mouse assessed as mouse survival on day 28 at 20 mg/kg, po once daily for 4 days measured on day 4 post infection; type: functional, organism-based; parameters: dose 20 mg/kg
In short: (§3)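 Reference arm in the N-67 P. yoelii Swiss albino mouse model. 1 × 10^6 parasitized RBC given on day 0, five mice per group, oral dosing once daily. Parasitaemia from thin blood smears every four days; % suppression from the group mean vs untreated controls. Survival and cure (no parasitaemia) followed to day 28.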

Plasmodium yoelii [13] = assay: Antimalarial activity against chloroquine-resistant Plasmodium yoelii N-67infected in Swiss Albino mouse assessed as mouse cured on day 28 at 20 mg/kg, po once daily for 4 days measured on day 4 post infection; type: functional, organism-based; parameters: dose 20 mg/kg; in short: as §3
Plasmodium yoelii [14] = assay: Antimalarial activity against chloroquine-resistant Plasmodium yoelii N-67infected in Swiss Albino mouse assessed as suppression of parasitemia at 20 mg/kg, po once daily for 4 days measured on day 4 post infection; type: functional; conditions: N-67, 96 h; in short: as §3

SMILES: C[C@@H](CCCN(C)C)Nc1ccnc2cc(Cl)ccc12
- Ratio IC50 (Plasmodium falciparum [1]): 20.88
- IC50 (Plasmodium falciparum [2]): 358 nM
- IC50 (Heme): 150000 nM
- IC50 (Plasmodium falciparum [3]): 17.1 nM
- log K [4]: 4.95
- Selectivity Index [5]: 12483

SMILES: CCN(CC)CCC[C@@H](C)Nc1ccnc2cc(Cl)ccc12 [(R)-CHLOROQUINE]
- Activity (Plasmodium yoelii [6]): inactive
- inhibition in vivo at 100 mg/kg (Plasmodium yoelii [7]): 100%

SMILES: C[C@H](CCCN1CCCC1)Nc1ccnc2cc(Cl)ccc12
- Activity (Plasmodium yoelii [6]): inactive
- Ratio IC50 (Plasmodium falciparum [1]): 12.23
- IC50 (Plasmodium falciparum [2]): 125 nM
- IC50 (Heme): 140000 nM
- IC50 (Plasmodium falciparum [3]): 10.2 nM
- Activity (Plasmodium yoelii [8]): inactive
- log K [4]: 6.02
- Selectivity Index [5]: 14140
- inhibition in vivo at 100 mg/kg (Plasmodium yoelii [7]): 100%

SMILES: C[C@@H](CCCNC(C)(C)C)Nc1ccnc2cc(Cl)ccc12
- Ratio IC50 (Plasmodium falciparum [1]): >47.43
- IC50 (Plasmodium falciparum [2]): > 1560 nM
- IC50 (Heme): 150000 nM
- IC50 (Plasmodium falciparum [3]): 33 nM
- log K [4]: 5.04
- Selectivity Index [5]: 7100

SMILES: C[C@@H](CCCN1CCN(C)CC1)Nc1ccnc2cc(Cl)ccc12
- Ratio IC50 (Plasmodium falciparum [1]): 1.53
- IC50 (Plasmodium falciparum [2]): 21.8 nM
- IC50 (Heme): 140000 nM
- IC50 (Plasmodium falciparum [3]): 14.2 nM
- Activity (Plasmodium yoelii [8]): Active
- log K [4]: 4.73
- Selectivity Index [5]: 14744
- inhibition in vivo at 100 mg/kg (Plasmodium yoelii [7]): 100%

SMILES: C[C@@H](CCCN1CCOCC1)Nc1ccnc2cc(Cl)ccc12
- Ratio IC50 (Plasmodium falciparum [1]): 4.05
- inhibition in vivo at 100 mg/kg (Plasmodium yoelii [9]): 99.6%
- IC50 (Plasmodium falciparum [2]): 56.8 nM
- IC50 (Heme): 190000 nM
- IC50 (Plasmodium falciparum [3]): 14 nM
- Activity (Plasmodium yoelii [10]): Active
- Activity (Plasmodium yoelii [11]): inactive
- log K [4]: 6
- Selectivity Index [5]: 19256

SMILES: C[C@@H](CCCN1CCCCC1)Nc1ccnc2cc(Cl)ccc12
- Ratio IC50 (Plasmodium falciparum [1]): 8.09
- IC50 (Plasmodium falciparum [2]): 121 nM
- IC50 (Heme): 150000 nM
- IC50 (Plasmodium falciparum [3]): 14.9 nM
- log K [4]: 5.4
- Selectivity Index [5]: 20154

SMILES: CCCCCCCCN(CCCCCCCC)CCC[C@H](C)Nc1ccnc2cc(Cl)ccc12
- Activity (Plasmodium yoelii [6]): inactive
- Ratio IC50 (Plasmodium falciparum [1]): 0.084
- IC50 (Plasmodium falciparum [2]): 7.95 nM
- IC50 (Heme): 200000 nM
- IC50 (Plasmodium falciparum [3]): 94.8 nM
- Activity (Plasmodium yoelii [8]): inactive
- log K [4]: 5.58
- Selectivity Index [5]: 103.94
- inhibition in vivo at 100 mg/kg (Plasmodium yoelii [7]): 14.5%

SMILES: C[C@H](CCCN1CCN(C)CC1)Nc1ccnc2cc(Cl)ccc12
- Ratio IC50 (Plasmodium falciparum [1]): 15.2
- IC50 (Plasmodium falciparum [2]): 105 nM
- IC50 (Heme): 180000 nM
- IC50 (Plasmodium falciparum [3]): 6.92 nM
- Activity (Plasmodium yoelii [8]): Active
- log K [4]: 5.53
- Selectivity Index [5]: 18245
- inhibition in vivo at 100 mg/kg (Plasmodium yoelii [7]): 100%

SMILES: C[C@H](CCCN1CCCCC1)Nc1ccnc2cc(Cl)ccc12
- Ratio IC50 (Plasmodium falciparum [1]): 10.13
- IC50 (Plasmodium falciparum [2]): 536 nM
- IC50 (Heme): 130000 nM
- IC50 (Plasmodium falciparum [3]): 52.9 nM
- log K [4]: 7.19
- Selectivity Index [5]: 4257

SMILES: CCN(CC)CCCC(C)Nc1ccnc2cc(Cl)ccc12 (racemic) [CHLOROQUINE]
- Activity (Plasmodium yoelii [12]): Active
- Activity (Plasmodium yoelii [13]): inactive
- inhibition in vivo at 20 mg/kg (Plasmodium yoelii [14]): 99%

SMILES: CCN(CC)CCC[C@H](C)Nc1ccnc2cc(Cl)ccc12
- Activity (Plasmodium yoelii [6]): inactive
- inhibition in vivo at 100 mg/kg (Plasmodium yoelii [7]): 100%

SMILES: CCCCCCCCN(CCCCCCCC)CCC[C@@H](C)Nc1ccnc2cc(Cl)ccc12
- Activity (Plasmodium yoelii [6]): inactive
- Ratio IC50 (Plasmodium falciparum [1]): 1.6
- IC50 (Plasmodium falciparum [2]): 126 nM
- IC50 (Heme): 190000 nM
- IC50 (Plasmodium falciparum [3]): 78.6 nM
- Activity (Plasmodium yoelii [8]): inactive
- log K [4]: 5.02
- Selectivity Index [5]: 44.28
- inhibition in vivo at 100 mg/kg (Plasmodium yoelii [7]): 9.5%

SMILES: CCN(C)CCC[C@H](C)Nc1ccnc2cc(Cl)ccc12
- Ratio IC50 (Plasmodium falciparum [1]): 20.85
- IC50 (Plasmodium falciparum [2]): 258 nM
- IC50 (Heme): 150000 nM
- IC50 (Plasmodium falciparum [3]): 12.4 nM
- log K [4]: 5.61
- Selectivity Index [5]: 26389

SMILES: C[C@H](CCCN1CCOCC1)Nc1ccnc2cc(Cl)ccc12
- Ratio IC50 (Plasmodium falciparum [1]): 3.76
- IC50 (Plasmodium falciparum [2]): 106 nM
- IC50 (Heme): 150000 nM
- IC50 (Plasmodium falciparum [3]): 28.1 nM
- log K [4]: 5.69
- Selectivity Index [5]: 4186

SMILES: CCN(C)CCC[C@@H](C)Nc1ccnc2cc(Cl)ccc12
- Ratio IC50 (Plasmodium falciparum [1]): 36.92
- IC50 (Plasmodium falciparum [2]): 287 nM
- IC50 (Heme): 140000 nM
- IC50 (Plasmodium falciparum [3]): 7.78 nM
- log K [4]: 3.63
- Selectivity Index [5]: 15838

SMILES: C[C@@H](CCCN1CCCC1)Nc1ccnc2cc(Cl)ccc12
- Activity (Plasmodium yoelii [6]): inactive
- Ratio IC50 (Plasmodium falciparum [1]): 3.83
- IC50 (Plasmodium falciparum [2]): 60.4 nM
- IC50 (Heme): 180000 nM
- IC50 (Plasmodium falciparum [3]): 15.8 nM
- log K [4]: 5.19
- Selectivity Index [5]: 1469
- inhibition in vivo at 100 mg/kg (Plasmodium yoelii [7]): 100%

SMILES: C[C@H](CCCNC(C)(C)C)Nc1ccnc2cc(Cl)ccc12
- Ratio IC50 (Plasmodium falciparum [1]): >335
- IC50 (Plasmodium falciparum [2]): > 1560 nM
- IC50 (Heme): 170000 nM
- IC50 (Plasmodium falciparum [3]): 4.66 nM
- log K [4]: 5.71
- Selectivity Index [5]: 24459

SMILES: C[C@H](CCCN(C)C)Nc1ccnc2cc(Cl)ccc12
- Ratio IC50 (Plasmodium falciparum [1]): 33.74
- IC50 (Plasmodium falciparum [2]): 202 nM
- IC50 (Heme): 190000 nM
- IC50 (Plasmodium falciparum [3]): 6 nM
- log K [4]: 5.77
- Selectivity Index [5]: 28483
